Experimental data taken from the array DNA melting data of Ke et al. (doi:10.1101/2024.01.08.574731).

Key:
[1] = folding enthalpy; higher = less favourable; fluorescence melt of hairpins on a sequencing array, two-state fit; conditions: sodium 0.088 M
Procedure, shortened: (§1)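 Library hairpins on a sequenced MiSeq flow cell carried annealed Cy3 and quencher oligos, and their Cy3 fluorescence was imaged in 50 mM Na-HEPES pH 8.0 with 25 mM NaCl, in 2.5 °C steps up to 60 °C. Signals were normalised to Cy3 before quenching and to control constructs. Melting temperature and folding enthalpy were obtained from bootstrapped two-state fits, combined by inverse-variance weighting across four replicates, and the fitted temperatures were then raised by 9.35 °C to match UV melts.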

[2] = melting temperature; fluorescence melt of hairpins on a sequencing array, two-state fit, raised by 9.35 °C to match UV melts; conditions: sodium 0.088 M
Procedure, shortened: as §1

Sequence | folding enthalpy [1] | Tm [2]
GATCAAGCCGTTGATC ((((((....)))))) | -29.4 kcal/mol | 46.5 °C
GATCAAGCTGTTGATC ((((((....)))))) | -31.2 kcal/mol | 42.7 °C
GATCAAGGCCTTGATC ((((((....)))))) | -51.6 kcal/mol | 55 °C
GATCAAGGGGTTGATC ((((((....)))))) | -29.4 kcal/mol | 42.8 °C
GATCAAGGTTTGATC ((((((...)))))) | -28.5 kcal/mol | 42.4 °C
GATCAAGTACTTGATC ((((((....)))))) | -45.2 kcal/mol | 51.9 °C
GATCAAGTCTTGATC ((((((...)))))) | -30.4 kcal/mol | 46.2 °C
GATCAAGTCTTTGATC ((((((....)))))) | -43.8 kcal/mol | 48.9 °C
GATCAAGTTCTTGATC ((((((....)))))) | -38.6 kcal/mol | 49.7 °C
GATCAATAAGTTGATC ((((((....)))))) | -33.7 kcal/mol | 44.4 °C
GATCAATAATTTGATC ((((((....)))))) | -34.8 kcal/mol | 43.2 °C
GATCAATAGATTGATC ((((((....)))))) | -31 kcal/mol | 42.5 °C
GATCAATAGGTTGATC ((((((....)))))) | -34.3 kcal/mol | 45.1 °C
GATCAATATATTGATC ((((((....)))))) | -47.1 kcal/mol | 49.1 °C
GATCAATCATTGATC ((((((...)))))) | -27.1 kcal/mol | 42 °C
GATCAATCCTTTGATC ((((((....)))))) | -39.3 kcal/mol | 48.6 °C
GATCAATCGATTGATC ((((((....)))))) | -53.5 kcal/mol | 51.3 °C
GATCAATCGCTTGATC ((((((....)))))) | -44.9 kcal/mol | 45.5 °C
GATCAATCTTTGATC ((((((...)))))) | -28.2 kcal/mol | 44.6 °C
GATCAATGAGTTGATC ((((((....)))))) | -37.1 kcal/mol | 48.4 °C
GATCAATGATTGATC ((((((...)))))) | -29.9 kcal/mol | 40.6 °C
GATCAATGTTTGATC ((((((...)))))) | -30.8 kcal/mol | 43.8 °C
GATCAATTAATTGATC ((((((....)))))) | -42 kcal/mol | 48.8 °C
GATCAATTAGTTGATC ((((((....)))))) | -35 kcal/mol | 45.6 °C

Sequence | folding enthalpy [1] | Tm [2]
GATCAATTGCTTGATC ((((((....)))))) | -33.7 kcal/mol | 43.5 °C
GATCACAAAGTGATC ((((((...)))))) | -38.2 kcal/mol | 61 °C
GATCACAACTGTGATC ((((((....)))))) | -37.4 kcal/mol | 58.9 °C
GATCACAAGAGTGATC ((((((....)))))) | -33.1 kcal/mol | 54.5 °C
GATCACAAGTGTGATC ((((((....)))))) | -39 kcal/mol | 56.4 °C
GATCACACACGTGATC ((((((....)))))) | -35.8 kcal/mol | 57.9 °C
GATCACACCGTGATC ((((((...)))))) | -38.5 kcal/mol | 60.6 °C
GATCACACTGGTGATC ((((((....)))))) | -36.1 kcal/mol | 56.4 °C
GATCACAGTTGTGATC ((((((....)))))) | -35.7 kcal/mol | 60.4 °C
GATCACATAGGTGATC ((((((....)))))) | -39.1 kcal/mol | 55.8 °C
GATCACATAGTGATC ((((((...)))))) | -40 kcal/mol | 62.4 °C
GATCACATGCGTGATC ((((((....)))))) | -38.4 kcal/mol | 57.8 °C
GATCACCAAGTGATC ((((((...)))))) | -36.8 kcal/mol | 52.5 °C
GATCACCACTGTGATC ((((((....)))))) | -43.5 kcal/mol | 56.1 °C
GATCACCAGGGTGATC ((((((....)))))) | -36.5 kcal/mol | 62.2 °C
GATCACCATGTGATC ((((((...)))))) | -33 kcal/mol | 59.2 °C
GATCACCCACGTGATC ((((((....)))))) | -47 kcal/mol | 56.5 °C
GATCACCCATGTGATC ((((((....)))))) | -33.8 kcal/mol | 55.7 °C
GATCACCCCAGTGATC ((((((....)))))) | -44.7 kcal/mol | 60 °C
GATCACCGAAAGGTTATC (((.(((....))).))) | -27.7 kcal/mol | 40.4 °C
GATCACCGGAGTGATC ((((((....)))))) | -41.2 kcal/mol | 57.7 °C
GATCACCGTAGTGATC ((((((....)))))) | -51.1 kcal/mol | 57 °C
GATCACCTGAGTGATC ((((((....)))))) | -35.8 kcal/mol | 57 °C
GATCACCTGGTGATC ((((((...)))))) | -33.1 kcal/mol | 58.1 °C

Sequence | folding enthalpy [1] | Tm [2]
GATCACCTTAGTGATC ((((((....)))))) | -39.1 kcal/mol | 59.3 °C
GATCACGAAAGTGCTATC ((((((....)))..))) | -12.1 kcal/mol | 26.1 °C
GATCACGAACGTGATC ((((((....)))))) | -42.4 kcal/mol | 67.3 °C
GATCACGACCGTGATC ((((((....)))))) | -46.1 kcal/mol | 63.6 °C
GATCACGCAGGTGATC ((((((....)))))) | -39.6 kcal/mol | 64.2 °C
GATCACGCCGGTGATC ((((((....)))))) | -38.7 kcal/mol | 60.7 °C
GATCACGGCCGTGATC ((((((....)))))) | -49.1 kcal/mol | 66.3 °C
GATCACGTCGGTGATC ((((((....)))))) | -36.5 kcal/mol | 59.7 °C
GATCACGTGCGTGATC ((((((....)))))) | -45.1 kcal/mol | 59.7 °C
GATCACTACTGTGATC ((((((....)))))) | -42 kcal/mol | 56.5 °C
GATCACTAGCGTGATC ((((((....)))))) | -41.8 kcal/mol | 55.1 °C
GATCACTATAGTGATC ((((((....)))))) | -38.1 kcal/mol | 58.8 °C
GATCACTCAGTGATC ((((((...)))))) | -35.5 kcal/mol | 58.3 °C
GATCACTCTGTGATC ((((((...)))))) | -35.8 kcal/mol | 61.6 °C
GATCACTGAAGTGATC ((((((....)))))) | -36.4 kcal/mol | 56.8 °C
GATCACTGCGTGATC ((((((...)))))) | -26.3 kcal/mol | 61 °C
GATCACTTAGTGATC ((((((...)))))) | -37 kcal/mol | 58.6 °C
GATCACTTCAGTGATC ((((((....)))))) | -46.6 kcal/mol | 63.9 °C
GATCACTTGCGTGATC ((((((....)))))) | -40.7 kcal/mol | 55.9 °C
GATCAGAATCCTGATC ((((((....)))))) | -31 kcal/mol | 46.9 °C
GATCAGACGTCTGATC ((((((....)))))) | -60.5 kcal/mol | 55 °C
GATCAGACTCTGATC ((((((...)))))) | -35 kcal/mol | 47.1 °C
GATCAGAGTCTGATC ((((((...)))))) | -39.1 kcal/mol | 47.4 °C
GATCAGATAACTGATC ((((((....)))))) | -34.5 kcal/mol | 46.8 °C

Sequence | folding enthalpy [1] | Tm [2]
GATCAGATCACTGATC ((((((....)))))) | -28.6 kcal/mol | 49.9 °C
GATCAGATCTCTGATC ((((((....)))))) | -40 kcal/mol | 50.7 °C
GATCAGATTCCTGATC ((((((....)))))) | -39 kcal/mol | 48.5 °C
GATCAGATTCTGATC ((((((...)))))) | -29.7 kcal/mol | 48.5 °C
GATCAGCAGCTGATC ((((((...)))))) | -48.4 kcal/mol | 48.8 °C
GATCAGCCAACTGATC ((((((....)))))) | -33.8 kcal/mol | 49.6 °C
GATCAGCCCTCTGATC ((((((....)))))) | -35.3 kcal/mol | 50.1 °C
GATCAGCCTTCTGATC ((((((....)))))) | -37.9 kcal/mol | 48.5 °C
GATCAGCGAAAGCTTATC (((.(((....))).))) | -20.2 kcal/mol | 38.9 °C
GATCAGCGACTGATC ((((((...)))))) | -33.1 kcal/mol | 46.8 °C
GATCAGCGCACTGATC ((((((....)))))) | -40.4 kcal/mol | 52.5 °C
GATCAGCGTCTGATC ((((((...)))))) | -38.8 kcal/mol | 49.9 °C
GATCAGCGTGCTGATC ((((((....)))))) | -37.1 kcal/mol | 67.2 °C
GATCAGCTACCTGATC ((((((....)))))) | -40 kcal/mol | 48.9 °C
GATCAGCTCCTGATC ((((((...)))))) | -43.2 kcal/mol | 50 °C
GATCAGCTGCTGATC ((((((...)))))) | -47.7 kcal/mol | 50.7 °C
GATCAGCTGGCTGATC ((((((....)))))) | -34.1 kcal/mol | 64.4 °C
GATCAGCTGTCTGATC ((((((....)))))) | -38.9 kcal/mol | 50.3 °C
GATCAGCTTCCTGATC ((((((....)))))) | -44.1 kcal/mol | 49.6 °C
GATCAGGAACTGATC ((((((...)))))) | -39.4 kcal/mol | 60.6 °C
GATCAGGATCTGATC ((((((...)))))) | -32.1 kcal/mol | 48 °C
GATCAGGCAGCTGATC ((((((....)))))) | -34.2 kcal/mol | 52.4 °C
GATCAGGCTCCTGATC ((((((....)))))) | -42.8 kcal/mol | 52.5 °C
GATCAGGCTGCTGATC ((((((....)))))) | -46.2 kcal/mol | 50.4 °C
